Experimental data collected from several papers.
Target: BDNF/NT-3 growth factors receptor (NTRK2, Homo sapiens, UniProt Q16620)

Structure (SMILES)	assay	setting	remaining binding [%]
COc1cnc(Nc2cccc(S(N)(=O)=O)c2)nc1N1CCN(c2ccccc2)CC1	binding, competition with immobilised ligand	1 µM	75
O=C(Nc1c[nH]nc1C(=O)NC1CCNCC1)c1cc(F)cc(F)c1	binding, competition with immobilised ligand	1 µM	71
COc1ncc2cc3ccccc3nc2c1C#N	cell-free assay, competition with immobilised ligand	5 µM	98
O=C(NC[C@@H]1[C@H]2CN(C(=O)OCc3cc(C(F)(F)F)cc(C(F)(F)F)c3)C[C@@H]12)c1ccc2[nH]nnc2c1	cell-free assay, competition with immobilised ligand	1 µM	99
N[C@H]1CCN(c2nccc(-c3cnn4ncccc34)n2)C1	binding	1 µM	100
O=C(Nc1cnc(Oc2ccc(F)cc2)nc1)N1CCc2ncccc2[C@@H]1c1ccc(F)cc1	cell-free assay, competition with immobilised ligand	1 µM	100
O=C(c1ccc(Nc2ncc(Cl)c(-c3ccc(Cl)s3)n2)cc1)N1CCC(N2CCCC2)CC1	binding, competition with immobilised ligand	1 µM	5.3
Cc1cnn2ncc(-c3ccnc(N(C)C)n3)c2c1	binding	1 µM	84
CC(C)CC(=O)N1CCc2nc(-c3ccc(Br)cc3)nc(N(C)Cc3ccccc3)c2C1	cell-free assay, competition with immobilised ligand	0.1 µM	100
C[C@@H](c1ccc(-n2cnc3c(N)ncnc32)cc1)N1CCc2nn(C)c(Cc3ccccc3)c2C1=O	binding, competition with immobilised ligand	0.1 µM	24
CN(C)c1nccc(-c2cnc3ncccn23)n1	binding	1 µM	65
COc1cnc(Nc2cccc(S(N)(=O)=O)c2)nc1N1CCN(c2ccccc2)C(=O)C1	binding, competition with immobilised ligand	1 µM	100
O=C(O)[C@@H]1[C@@H](Cn2nnc3ccccc3c2=O)CC[C@H]1C(=O)c1ccc(OCCC2CCOCC2)cc1	cell-free assay, competition with immobilised ligand	1 µM	93
CN(CCCC(F)(F)F)c1nccc(-c2cnn3ncccc23)n1	binding	1 µM	100
O=C(NCCCN1CCOCC1)c1ccc(Nc2nccc(-c3cc4ccccc4s3)n2)cc1	binding, competition with immobilised ligand	1 µM	69
CN(C)CC#Cc1ccc(OCCCc2sc(N3CCc4cccc(C(=O)Nc5nc6ccccc6s5)c4C3)nc2C(=O)O)c(F)c1	cell-free assay, competition with immobilised ligand	1 µM	100
Nc1ncc2c(n1)-c1c([nH]c3ccc(C#CC4CC4)cc13)CCCC2	binding, competition with immobilised ligand	1 µM	77
C[C@H]1CCN(c2nccc(-c3cnn4ncccc34)n2)C1	binding	1 µM	61
CCCCN(CCCC)C(=O)CN1C[C@@H](c2cc(OC)c3c(c2)OCO3)[C@H](C(=O)O)[C@H]1CC(C)(C)CCC	cell-free assay, competition with immobilised ligand	1 µM	98.3
F[C@@H]1CCN(c2nccc(-c3cnn4ncccc34)n2)C1	binding	1 µM	100
O=C(c1ccc(Nc2ncc(Cl)c(-c3cc4ccccc4s3)n2)cc1)N1CCC(N2CCCC2)CC1	binding, competition with immobilised ligand	1 µM	13
